For experiment [1], the target named is T1, glypican-1 binding to Slit protein (Homo sapiens, UniProt O94813, DEL1116-1124).
T1 sequence (O94813 with tags, fused parts or gaps DEL1116-1124): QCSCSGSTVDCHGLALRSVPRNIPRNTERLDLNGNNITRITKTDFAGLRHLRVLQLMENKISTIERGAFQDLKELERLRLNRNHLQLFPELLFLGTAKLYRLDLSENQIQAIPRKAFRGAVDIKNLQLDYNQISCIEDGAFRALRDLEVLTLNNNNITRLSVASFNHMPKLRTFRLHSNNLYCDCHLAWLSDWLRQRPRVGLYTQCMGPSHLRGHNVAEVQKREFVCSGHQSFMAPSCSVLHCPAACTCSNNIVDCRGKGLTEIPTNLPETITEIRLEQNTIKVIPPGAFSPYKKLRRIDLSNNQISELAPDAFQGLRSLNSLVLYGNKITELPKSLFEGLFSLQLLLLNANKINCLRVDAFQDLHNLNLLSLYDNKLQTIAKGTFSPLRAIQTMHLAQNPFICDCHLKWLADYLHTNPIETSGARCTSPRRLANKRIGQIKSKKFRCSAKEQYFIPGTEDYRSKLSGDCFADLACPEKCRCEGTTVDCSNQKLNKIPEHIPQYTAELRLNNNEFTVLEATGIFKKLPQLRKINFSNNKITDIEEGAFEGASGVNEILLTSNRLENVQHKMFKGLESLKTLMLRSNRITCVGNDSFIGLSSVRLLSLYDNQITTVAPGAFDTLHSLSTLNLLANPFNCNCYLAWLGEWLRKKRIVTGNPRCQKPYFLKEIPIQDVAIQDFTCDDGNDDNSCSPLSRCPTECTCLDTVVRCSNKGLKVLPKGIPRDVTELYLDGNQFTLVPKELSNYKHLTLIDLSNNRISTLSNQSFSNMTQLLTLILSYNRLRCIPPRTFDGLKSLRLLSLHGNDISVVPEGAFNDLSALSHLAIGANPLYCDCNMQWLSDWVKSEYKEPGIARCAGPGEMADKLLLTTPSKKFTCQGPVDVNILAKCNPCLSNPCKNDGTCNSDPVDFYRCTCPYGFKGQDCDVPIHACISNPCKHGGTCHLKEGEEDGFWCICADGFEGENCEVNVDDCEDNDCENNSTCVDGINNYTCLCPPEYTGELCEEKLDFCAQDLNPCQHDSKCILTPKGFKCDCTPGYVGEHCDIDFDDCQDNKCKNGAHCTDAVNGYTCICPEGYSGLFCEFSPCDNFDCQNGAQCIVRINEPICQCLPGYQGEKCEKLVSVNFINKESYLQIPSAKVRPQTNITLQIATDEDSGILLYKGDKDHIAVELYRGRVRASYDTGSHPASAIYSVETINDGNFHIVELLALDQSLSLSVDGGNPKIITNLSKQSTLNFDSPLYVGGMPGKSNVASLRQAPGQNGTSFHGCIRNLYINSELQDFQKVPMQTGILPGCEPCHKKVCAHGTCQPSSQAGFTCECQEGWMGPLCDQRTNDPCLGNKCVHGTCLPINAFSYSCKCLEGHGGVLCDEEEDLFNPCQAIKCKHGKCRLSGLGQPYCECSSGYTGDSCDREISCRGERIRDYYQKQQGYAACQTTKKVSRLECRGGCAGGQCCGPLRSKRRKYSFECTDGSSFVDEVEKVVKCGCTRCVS
In words: ELISA of glypican-1–Fc binding to immobilised human full-length Slit-2. In short, it runs like this:
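Wells coated overnight with His-tagged uncleavable full-length human Slit-2 (HEK293-expressed, Ni-agarose purified), 5 μg/well in PBS; blocked 2 h with 10% FBS/TBST. Glycanated glypican-1–Fc (HEK293, DEAE then protein A) added at 1 μg/mL in PBS, 18 h, room temperature. Detection: biotinylated anti-human Fc, HRP-streptavidin, o-phenylenediamine, 450 nm. Non-specific binding from BSA-coated wells; bound amount read from glypican-1–Fc standard curve; replicates.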

The conditions of experiment [2]: in whole blood; cited from earlier work.

By inhibition is commonly meant the share of the control response that was lost under treatment. As to `Cc1ccc(C(=O)Nc2ccc(S(=O)(=O)O)c3cc(S(=O)(=O)O)cc(S(=O)(=O)O)c23)cc1NC(=O)c1cccc(NC(=O)Nc2cccc(C(=O)Nc3cc(C(=O)Nc4ccc(S(=O)(=O)O)c5cc(S(=O)(=O)O)cc(S(=O)(=O)O)c45)ccc3C)c2)c1` [suramin], the inhibition at 5 µM in experiment [1] (read-out: inhibition of glypican binding to Slit) was 53%. Regarding `CO[C@H]1O[C@H](COS(=O)(=O)O)[C@@H](O[C@@H]2O[C@@H](C(=O)O)[C@@H](O[C@H]3O[C@H](COS(=O)(=O)O)[C@@H](O[C@@H]4O[C@H](C(=O)O)[C@@H](O[C@H]5O[C@H](COS(=O)(=O)O)[C@@H](O)[C@H](O)[C@H]5NS(=O)(=O)O)[C@H](O)[C@H]4O)[C@H](OS(=O)(=O)O)[C@H]3NS(=O)(=O)O)[C@H](O)[C@H]2OS(=O)(=O)O)[C@H](O)[C@H]1NS(=O)(=O)O` [fondaparinux], the “inhibition of glypican–Slit binding (in words)” value in experiment [1] (at concentrations up to 50 μmol/L) is “completely inactive”.

In the case of `O=S(=O)(O)c1cc2c(O)c(c1)Cc1cc(S(=O)(=O)O)cc(c1O)Cc1cc(S(=O)(=O)O)cc(c1O)Cc1cc(S(=O)(=O)O)cc(c1O)Cc1cc(S(=O)(=O)O)cc(c1O)Cc1cc(S(=O)(=O)O)cc(c1O)Cc1cc(S(=O)(=O)O)cc(c1O)Cc1cc(S(=O)(=O)O)cc(c1O)C2` [GL-522-Y-1, cyclic octaphenol-octasulphonic acid], the entries for the “inhibition of glypican binding to Slit” value in experiment [1] (at 5 μmol/L) and in experiment [1] (at 50 μmol/L) were 61% and 67%, respectively. For the same compound, the anticoagulant activity result in experiment [2] is “no significant anticoagulant activity”.
